The structures appear in SMILES notation. Counter-ions that a name gives are not always drawn. A value given as a limit tells only on which side of the number the result lay.

What all share (format): functional, cell-based
Experiment [1] can be described thus: Cytotoxicity against human PC3 cells after 24 hrs by MTT assay. The settings on record: PC-3, 24 h. In outline:
(§1)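 Cells seeded 24 h before treatment, then exposed continuously to a range of compound concentrations (dissolved in DMSO) for 24 h. MTT (5 mg/mL in PBS) added, 4 h at 37 °C, 5% CO2; absorbance read at 570 nm. IC50 (50% growth inhibition) derived from plotted data, untreated cells as 100%; at least three experiments. Taxol and adriamycin as positive controls.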

Another experiment has as its system DU-145. Put plainly: Cytotoxicity against human DU145 cells after 24 hrs by MTT assay. The settings on record: DU-145, 24 h. In outline: as §1
Background: Tetrazolium dyes change colour on reduction, which living cells bring about.

Experiment [2] can be described thus: Cytotoxicity against human NCI-H1688 cells after 24 hrs by MTT assay. The settings on record: NCI-H1688, 24 h. In outline:
as §1

A further experiment has as its system A549. Put plainly: Cytotoxicity against human A549 cells after 24 hrs by MTT assay. The settings on record: A549, 24 h. In outline:
as §1

A word on the IC50: it is the concentration needed to halve the response being measured. Higher therefore signals a need for much substance. As to `C=C[C@@]1(C)CC[C@@]2(C)[C@@H](CC[C@]34COC(=O)C3=C[C@@H](O)C[C@@H]42)C1`, the IC50 in experiment [1] is 6.2 µM; with DU-145, more than 10 µM; in experiment [2], more than 10 µM; in the experiment with A549, more than 10 µM.
Regarding `COc1cccc2c1C(=O)c1c(O)c3c(c(O)c1C2=O)C[C@@](O)(C(=O)CO)C[C@@H]3O[C@H]1C[C@H](N)[C@H](O)[C@H](C)O1` [DOXORUBICIN HYDROCHLORIDE], the IC50 in experiment [1] amounted to 11.7 µM; with DU-145, 21.4 µM; in experiment [2] it was 4.22 µM; in the experiment on A549 it was 23.7 µM.
With `CC(=O)O[C@H]1C(=O)[C@@]2(C)[C@H]([C@H](OC(=O)c3ccccc3)[C@]3(O)C[C@H](OC(=O)[C@H](O)[C@@H](NC(=O)c4ccccc4)c4ccccc4)C(C)=C1C3(C)C)[C@]1(OC(C)=O)CO[C@@H]1C[C@@H]2O` [PACLITAXEL], the IC50 in experiment [1] was 0.94 µM; in the experiment with DU-145, 1.79 µM; in experiment [2], 0.85 µM.

Source of the values: ChEMBL document CHEMBL3352693, “Notolutesins A-J, dolabrane-type diterpenoids from the Chinese liverwort Notoscyphus lutescens” (J Nat Prod, 2014).
